In ChEMBL document CHEMBL1126715, “Synthesis and tissue distribution of (m-[125I]iodobenzyl)trozamicol ([125I]MIBT): potential radioligand for mapping central cholinergic innervation” (J Med Chem, 1993):

Assays:
Rattus norvegicus [1] = species: Rattus norvegicus; test: Tissue distribution in rat kidney after 60 minutes (n=3); type: ADME, organism-based; details: in vivo, 1 h
In short: (§1)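 Male Wistar rats (200-350 g) under ether anesthesia; radiotracer (3-5 μCi in 0.1 mL 50% aqueous ethanol) given iv. At 5, 30, 60 and 180 min, blood was drawn by cardiac puncture and animals were killed by cardiectomy. Organs were weighed and γ-counted against a 1:100 dilution of the injected dose. Results are given as % injected dose/g tissue; ratios are taken between tissue levels.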

Rattus norvegicus [2] = species: Rattus norvegicus; test: Effect of vesamicol on the accumulation in rat gonads [0.15 (0.14-0.15)]; type: ADME, organism-based; details: in vivo
In short: (§2)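 Male Wistar rats (n = 4/group) given iv vehicle (100 μL 50% aqueous EtOH) or dl-vesamicol (1.01 μmol/kg); 15 min later iv radiotracer (2.0 μCi in 100 μL 50% aqueous EtOH); killed 30 min post-tracer. Blood by cardiac puncture, organs weighed and γ-counted vs 1:100 injected-dose dilution; % dose/g tissue (range); tissue/blood ratios.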

Rattus norvegicus [3] = species: Rattus norvegicus; test: Tissue distribution in rat heart after 180 minutes (n=3); type: ADME, organism-based; details: in vivo, 3 h; in short: as §1
Rattus norvegicus [4] = species: Rattus norvegicus; test: Effect of 4-aminobenzovesamicol on the regional distribution of compound in the rat brain caudate-putamen (n=4) [0.40 (0.35-0.47)]; type: ADME, organism-based; details: in vivo
Rattus norvegicus [5] = species: Rattus norvegicus; test: Tissue distribution in rat kidney after 30 minutes (n=3); type: ADME, organism-based; details: in vivo, 0.5 h; in short: as §1
Rattus norvegicus [6] = species: Rattus norvegicus; test: Ratio of effect 4-aminobenzovesamicol on regional distribution between rat brain caudate and cerebellum; type: ADME, organism-based; details: in vivo
Rattus norvegicus [7] = species: Rattus norvegicus; test: Regional kinetics in the remainder of rat brain at 120 minutes; type: ADME, organism-based; details: in vivo, 2 h
In short: (§3)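 Male Wistar rats (n = 4 per time point) under ether received (+)-radiotracer iv (2 μCi in 100 μL 50% aqueous EtOH). They were killed at 30, 120 or 180 min. Brains were partially frozen and dissected into striatum, cerebellum, cortex and remainder. Regions were γ-counted against injected-dose dilutions and expressed as % injected dose/g tissue.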

Rattus norvegicus [8] = species: Rattus norvegicus; test: Tissue distribution in rat thyroid after 5 minutes (n=3); type: ADME, organism-based, Thyroid gland; details: in vivo
In short: (§4)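 Male Wistar rats (200-350 g) under ether, iv [125I]tracer (3-5 μCi in 0.1 mL 50% aqueous EtOH). At 5, 30, 60 or 180 min, blood taken by cardiac puncture and the rat killed by cardiectomy. Organs weighed and γ-counted against 1:100 dilutions of the injected dose; results in % injected dose/g, with range.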

Rattus norvegicus [9] = species: Rattus norvegicus; test: Tissue distribution in rat brain after 60 minutes (n=3); type: ADME, organism-based; details: in vivo, 1 h; in short: as §1
Rattus norvegicus [10] = species: Rattus norvegicus; test: Tissue distribution in rat kidney after 180 minutes (n=3); type: ADME, organism-based; details: in vivo, 3 h; in short: as §1
Rattus norvegicus [11] = species: Rattus norvegicus; test: Regional kinetics in the rat cerebellum at 30 minutes; type: ADME, organism-based; details: in vivo, 0.5 h; in short: as §3
[12] = Ratio of tissue distribution between rat brain and blood after 5 min; type: ADME, organism-based; details: brain and blood
In short: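 Male Wistar rats (200-350 g) under ether anesthesia, iv radiotracer (3-5 μCi in 0.1 mL 50% aqueous ethanol). At 5, 30, 60, 180 min blood taken by cardiac puncture, animal killed by cardiectomy; organs weighed, γ-counted against 1:100 injected-dose dilution; % injected dose/g tissue; brain/blood ratio.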

Rattus norvegicus [13] = species: Rattus norvegicus; test: Tissue distribution in rat brain after 180 minutes (n=3); type: ADME, organism-based; details: in vivo, 3 h; in short: as §4
Rattus norvegicus [14] = species: Rattus norvegicus; test: Tissue distribution in rat blood after 180 minutes (n=3); type: ADME, organism-based; details: in vivo, 3 h; in short: as §1
Rattus norvegicus [15] = species: Rattus norvegicus; test: Tissue distribution in rrat heart after 60 minutes (n=3); type: ADME, organism-based; details: in vivo, 1 h; in short: as §1
Rattus norvegicus [16] = species: Rattus norvegicus; test: Tissue distribution in rat brain after 5 minutes (n=3); type: ADME, organism-based; details: in vivo; in short: as §1
Rattus norvegicus [17] = species: Rattus norvegicus; test: Tissue distribution in rat blood after 5 minutes (n=3); type: ADME, organism-based; details: in vivo; in short: as §1
Rattus norvegicus [18] = species: Rattus norvegicus; test: Regional kinetics in the rat brain caudate-putamen at 180 minutes; type: ADME, organism-based; details: in vivo, 3 h; in short: as §3
Rattus norvegicus [19] = species: Rattus norvegicus; test: Tissue distribution in rat gonads after 30 minutes (n=3); type: ADME, organism-based, Gonad; details: in vivo, 0.5 h; in short: as §1
Rattus norvegicus [20] = species: Rattus norvegicus; test: Tissue distribution in rat heart after 5 minutes (n=3); type: ADME, organism-based; details: in vivo; in short: as §1
Rattus norvegicus [21] = species: Rattus norvegicus; test: Tissue distribution in rat thyroid after 60 minutes (n=3); type: ADME, organism-based, Thyroid gland; details: in vivo, 1 h; in short: as §1
Rattus norvegicus [22] = species: Rattus norvegicus; test: Tissue distribution in rat thyroid after 180 minutes (n=3); type: ADME, organism-based, Thyroid gland; details: in vivo, 3 h; in short: as §1
Rattus norvegicus [23] = species: Rattus norvegicus; test: Ratio of tissue distribution between rat brain and blood after 60 min; type: ADME, organism-based; details: 1 h; in short: as §1
Rattus norvegicus [24] = species: Rattus norvegicus; test: Ratio of effect haloperidol on regional distribution between rat brain caudate and cortex; type: ADME, organism-based; details: in vivo
Rattus norvegicus [25] = species: Rattus norvegicus; test: Ratio of effect haloperidol on regional distribution between rat brain caudate and cerebellum; type: ADME, organism-based; details: in vivo
Rattus norvegicus [26] = species: Rattus norvegicus; test: Tissue distribution in rat heart after 30 minutes (n=3); type: ADME, organism-based; details: in vivo, 0.5 h; in short: as §4
Rattus norvegicus [27] = species: Rattus norvegicus; test: Effect of vesamicol on the accumulation in rat muscle [0.16 (0.15-0.20)]; type: ADME, organism-based, Muscle tissue; details: in vivo
In short: (§5)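 Male Wistar rats. Pretreatment at t = 0 was iv vehicle (50% aqueous EtOH) or iv dl-vesamicol (1.01 μmol/kg). At 15 min, iv [125I]tracer (2.0 μCi in 100 μL 50% aqueous EtOH) was given; rats were killed 30 min later. Tissues were weighed and γ-counted, and values expressed as % injected dose/g; n = 4 per group.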

Rattus norvegicus [28] = species: Rattus norvegicus; test: Ratio of tissue distribution between rat heart and blood after 30 min; type: ADME, organism-based; details: other tissue, 0.5 h; in short: as §1
Rattus norvegicus [29] = species: Rattus norvegicus; test: Effect of vesamicol on the accumulation in rat liver [2.01 (1.65-3.34)]; type: ADME, organism-based; details: in vivo; in short: as §2
Rattus norvegicus [30] = species: Rattus norvegicus; test: Tissue distribution in rat gonads after 5 minutes (n=3); type: ADME, organism-based, Gonad; details: in vivo; in short: as §1
Rattus norvegicus [31] = species: Rattus norvegicus; test: Tissue distribution in rat spleen after 60 minutes (n=3); type: ADME, organism-based; details: in vivo, 1 h; in short: as §1
Rattus norvegicus [32] = species: Rattus norvegicus; test: Effect of vesamicol on the accumulation in rat spleen [0.97 (0.89-1.04)]; type: ADME, organism-based; details: in vivo; in short: as §2
Rattus norvegicus [33] = species: Rattus norvegicus; test: Effect of vesamicol on the accumulation in rat lung [1.56 (1.28-1.90)]; type: ADME, organism-based; details: in vivo; in short: as §2
Rattus norvegicus [34] = species: Rattus norvegicus; test: Regional kinetics in the rat brain cortex at 120 minutes; type: ADME, organism-based; details: in vivo, 2 h; in short: as §3
Rattus norvegicus [35] = species: Rattus norvegicus; test: Effect of haloperidol on the regional distribution of compound in the rat brain cortex (n=4) [0.32 (0.29-0.38)]; type: ADME, organism-based, Cerebral cortex; details: in vivo
Rattus norvegicus [36] = species: Rattus norvegicus; test: Regional kinetics in the rat brain cortex at 180 minutes; type: ADME, organism-based; details: in vivo, 3 h
In short: (§6)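 Male Wistar rats under ether anaesthesia, iv (+)-[125I]tracer (2 μCi in 100 μL 50% aqueous EtOH); killed at 30, 120 or 180 min. Brains partially frozen and dissected into striatum, cerebellum, cortex and remainder, then counted for radioactivity. Results are % injected dose/g, calculated against counted dilutions of the injected dose.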

Rattus norvegicus [37] = species: Rattus norvegicus; test: Ratio of regional kinetics between rat brain caudate and cerebellum at 120 minutes; type: ADME, organism-based; details: in vivo, 2 h
In short: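 Male Wistar rats (n = 4/group) under ether anesthesia, iv (+)-[125I]MIBT (2 μCi in 100 μL 50% aqueous EtOH); killed at 30, 120, 180 min. Brains partially frozen, dissected into striatum, cerebellum, cortex and remainder; radioactivity counted, % dose/g vs injected-dose dilutions; caudate/cortex and caudate/cerebellum ratios.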

Rattus norvegicus [38] = species: Rattus norvegicus; test: Ratio of effect 4-aminobenzovesamicol on regional distribution between rat brain caudate and cortex; type: ADME, organism-based; details: in vivo
Rattus norvegicus [39] = species: Rattus norvegicus; test: Regional kinetics in the rat brain cortex at 30 minutes; type: ADME, organism-based; details: in vivo, 0.5 h; in short: as §6
Rattus norvegicus [40] = species: Rattus norvegicus; test: Regional kinetics in the rat brain caudate-putamen at 30 minutes; type: ADME, organism-based; details: in vivo, 0.5 h; in short: as §3
Rattus norvegicus [41] = species: Rattus norvegicus; test: Effect of vesamicol on the accumulation in rat heart [0.25 (0.21-0.30)]; type: ADME, organism-based; details: in vivo; in short: as §5
Rattus norvegicus [42] = species: Rattus norvegicus; test: Effect of 4-aminobenzovesamicol on the regional distribution of compound in the rat cerebellum (n=4) [0.12 (0.10-0.13)]; type: ADME, organism-based; details: in vivo
Rattus norvegicus [43] = species: Rattus norvegicus; test: Tissue distribution in rat liver after 30 minutes (n=3); type: ADME, organism-based; details: in vivo, 0.5 h; in short: as §1
Rattus norvegicus [44] = species: Rattus norvegicus; test: Effect of vesamicol on the accumulation in rat kidney [1.76 (1.55-2.08)]; type: ADME, organism-based; details: in vivo; in short: as §2
Rattus norvegicus [45] = species: Rattus norvegicus; test: Tissue distribution in rat spleen after 5 minutes (n=3); type: ADME, organism-based; details: in vivo; in short: as §4

O[C@@H]1CCN(Cc2cccc([125I])c2)C[C@H]1N1CCC(c2ccccc2)CC1 (stereo in doubt; (+))
Dose/g (Rattus norvegicus [1]): 0.87% | Dose/g (Rattus norvegicus [2]): 0.15% | Dose/g (Rattus norvegicus [3]): 0.1% | Dose/g (Rattus norvegicus [4]): 0.23% | Dose/g (Rattus norvegicus [5]): 1.32% | Ratio (Rattus norvegicus [6]): 2.07 | Dose/g (Rattus norvegicus [7]): 0.4% | Dose/g (Rattus norvegicus [8]): 1.6% | Dose/g (Rattus norvegicus [9]): 0.27% | Dose/g (Rattus norvegicus [10]): 0.5% | Dose/g (Rattus norvegicus [11]): 0.53% | Kp at 5 min [12]: 2.33 | Dose/g (Rattus norvegicus [13]): 0.15% | Dose/g (Rattus norvegicus [14]): 0.07% | Dose/g (Rattus norvegicus [15]): 0.15% | Dose/g (Rattus norvegicus [16]): 0.57% | Dose/g (Rattus norvegicus [17]): 0.24% | Dose/g (Rattus norvegicus [18]): 0.49% | Dose/g (Rattus norvegicus [19]): 0.15% | Dose/g (Rattus norvegicus [20]): 1.14% | Dose/g (Rattus norvegicus [21]): 4.59% | Dose/g (Rattus norvegicus [22]): 13.13% | Ratio (Rattus norvegicus [23]): 3.08 | Ratio (Rattus norvegicus [24]): 4.82 | Ratio (Rattus norvegicus [25]): 10.97 | Dose/g (Rattus norvegicus [26]): 0.26% | Dose/g (Rattus norvegicus [27]): 0.13% | Ratio (Rattus norvegicus [28]): 2.33 | Dose/g (Rattus norvegicus [29]): 1.93% | Dose/g (Rattus norvegicus [30]): 0.13% | Dose/g (Rattus norvegicus [31]): 0.86% | Dose/g (Rattus norvegicus [32]): 0.97% | Dose/g (Rattus norvegicus [33]): 1.59% | Dose/g (Rattus norvegicus [34]): 0.4% | Dose/g (Rattus norvegicus [35]): 0.21% | Dose/g (Rattus norvegicus [36]): 0.25% | Ratio (Rattus norvegicus [37]): 2.43 | Ratio (Rattus norvegicus [38]): 1.57 | Dose/g (Rattus norvegicus [39]): 0.65% | Dose/g (Rattus norvegicus [40]): 0.64% | Dose/g (Rattus norvegicus [41]): 0.24% | Dose/g (Rattus norvegicus [42]): 0.11% | Dose/g (Rattus norvegicus [43]): 2.18% | Dose/g (Rattus norvegicus [44]): 0.91% | Dose/g (Rattus norvegicus [45]): 0.76%
